Experimental data: ChEMBL document CHEMBL1165943, “Design and synthesis of new anticancer pyrimidines with multiple-kinase inhibitory effect” (Bioorg Med Chem, 2010)

Assays:
RXF 393 = experiment: Cytotoxicity against human RXF393 cells assessed as cell growth at 10 uM; format: functional; conditions: Homo sapiens, RXF 393; read-out: Activity
Summary of the method: (§1)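 Single-dose screen at 10 μM across the 60-cell-line panel. Cells grown in RPMI 1640 with 5% FBS and 2 mM L-glutamine, seeded at 5,000–40,000 cells/well according to doubling time, and treated 24 h later. Exposure lasted 48 h at 37 °C, 5% CO₂. Adherent cells were fixed with cold TCA, suspension cells were fixed settled, and both were stained with SRB and read at 515 nm. Growth % was recorded, with inhibition % = 100 − growth %.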

SK-MEL-28 = experiment: Cytotoxicity against human SK-MEL-28 cells assessed as cell growth at 10 uM; format: functional; conditions: Homo sapiens, SK-MEL-28; read-out: Activity; summary of the method: as §1
SF-268 = experiment: Cytotoxicity against human SF268 cells assessed as cell growth at 10 uM; format: functional; conditions: Homo sapiens, SF-268; read-out: Activity; summary of the method: as §1
BT-549 [1] = experiment: Cytotoxicity against human BT549 cells assessed as cell growth at 10 uM; format: functional; conditions: Homo sapiens, BT-549; read-out: Activity
Summary of the method: (§2)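 Single-concentration screen at 10 μM across the 60-cell-line panel (nine tissue types); growth percentage recorded per cell line, with inhibition taken as 100 minus growth percentage.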

OVCAR-4 = experiment: Cytotoxicity against human OVCAR4 cells assessed as cell growth at 10 uM; format: functional; conditions: Homo sapiens, OVCAR-4; read-out: Activity; summary of the method: as §1
MDA-MB-231 = experiment: Cytotoxicity against human MDA-MB-231 cells assessed as cell growth at 10 uM; format: functional; conditions: Homo sapiens, MDA-MB-231; read-out: Activity; summary of the method: as §1
HL-60(TB) = experiment: Cytotoxicity against human HL-60(TB) cells assessed as cell growth at 0.001 uM after 48 hrs by sulforhodamine B assay; format: functional; conditions: HL-60, 48 h, read-out: Activity
Summary of the method: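 Five-concentration HL-60(TB) test in RPMI 1640 with 5% FBS and 2 mM L-glutamine. Cells are plated at 5,000–40,000/well and a TCA-fixed time-zero plate is read at drug addition after 24 h. Drug is dissolved in DMSO and given as five 10-fold or ½log dilutions for 48 h at 37 °C, 5% CO2. Settled cells are fixed with TCA, stained with SRB and read at 515 nm.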

SK-MEL-2 = experiment: Cytotoxicity against human SK-MEL-2 cells assessed as cell growth at 10 uM after 48 hrs by sulforhodamine B assay; format: functional; conditions: SK-MEL-2, 48 h, read-out: Activity
SN12C = experiment: Cytotoxicity against human SN12C cells assessed as cell growth at 10 uM; format: functional; conditions: Homo sapiens, SN12C; read-out: Activity; summary of the method: as §1
BT-549 [2] = experiment: Cytotoxicity against human BT549 cells assessed as cell growth at 100 nM after 48 hrs by sulforhodamine B assay; format: functional; conditions: BT-549, 48 h, read-out: Activity
Summary of the method: (§3)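 Cells grown in RPMI 1640 with 5% FBS and 2 mM L-glutamine, seeded at 5,000–40,000 cells/well by doubling time. Time-zero plates TCA-fixed after 24 h. Five concentrations (10-fold or half-log dilutions from DMSO stock) added; 48 h at 37 °C, 5% CO2. Cold TCA fixation (final 10%, 60 min, 4 °C), 0.4% SRB stain, dye solubilized in 10 mM trizma base, A515.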

OVCAR-8 = experiment: Cytotoxicity against human OVCAR8 cells assessed as cell growth at 10 uM; format: functional; conditions: Homo sapiens, OVCAR-8; read-out: Activity; summary of the method: as §1
HCT-15 = experiment: Cytotoxicity against human HCT15 cells assessed as cell growth at 10 uM; format: functional; conditions: Homo sapiens, HCT-15; read-out: Activity; summary of the method: as §2
[3] = Cytotoxicity against human Hs 578T cells assessed as cell growth at 10 uM; format: functional; conditions: read-out: Activity; summary of the method: as §2
OVCAR-3 = experiment: Growth inhibition of human OVCAR-3 cells after 48 hrs by sulforhodamine B assay; format: functional, cell-based; conditions: OVCAR-3, 48 h
Summary of the method: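 Cells grown in RPMI 1640 with 5% FBS and 2 mM L-glutamine, seeded at 5,000–40,000 cells/well according to doubling time. After 24 h, time-zero plates are TCA-fixed. Five concentrations (10-fold or ½log dilutions, DMSO stocks) are applied for 48 h at 37 °C, 5% CO₂. Cells are TCA-fixed, SRB-stained and read at 515 nm. IC₅₀ is taken from [(Ti−Tz)/(C−Tz)]×100 = 50.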

KM12 = experiment: Cytotoxicity against human KM12 cells assessed as cell growth at 10 uM; format: functional; conditions: Homo sapiens, KM12; read-out: Activity; summary of the method: as §1
A549 [4] = experiment: Cytotoxicity against human A549 cells assessed as cell growth at 10 uM after 48 hrs by sulforhodamine B assay; format: functional; conditions: A549, 48 h, read-out: Activity; summary of the method: as §3
HCC 2998 = experiment: Cytotoxicity against human HCC2998 cells assessed as cell growth at 10 uM; format: functional; conditions: Homo sapiens, HCC 2998; read-out: Activity; summary of the method: as §2
[5] = Cytotoxicity against human […] cells assessed as cell growth at 10 uM; format: functional; conditions: Homo sapiens, RPMI8266; read-out: Activity; summary of the method: as §1
SNB-19 = experiment: Cytotoxicity against human SNB19 cells assessed as cell growth at 10 uM; format: functional; conditions: read-out: Activity; summary of the method: as §1
LOX IMVI = experiment: Cytotoxicity against human LOXIMVI cells assessed as cell growth at 10 uM; format: functional; conditions: Homo sapiens, LOX IMVI; read-out: Activity; summary of the method: as §1
MDA-MB-435 = experiment: Cytotoxicity against human MDA-MB-435 cells assessed as cell growth at 10 uM; format: functional; conditions: read-out: Activity; summary of the method: as §1
Malme-3M = experiment: Cytotoxicity against human MALME-3M cells assessed as cell growth at 10 uM; format: functional; conditions: Homo sapiens, Malme-3M; read-out: Activity; summary of the method: as §1
CCRF-CEM = experiment: Cytotoxicity against human CCRF-CEM cells assessed as cell growth at 10 uM; format: functional; conditions: Homo sapiens, CCRF-CEM; read-out: Activity; summary of the method: as §2
T47D = experiment: Cytotoxicity against human T47D cells assessed as cell growth at 100 nM after 48 hrs by sulforhodamine B assay; format: functional; conditions: read-out: Activity
A549 [6] = experiment: Cytotoxicity against human A549 cells assessed as cell growth at 10 uM; format: functional; conditions: Homo sapiens, A549; read-out: Activity; summary of the method: as §2
NCI-H322M = experiment: Cytotoxicity against human NCI-H322M cells assessed as cell growth at 10 uM; format: functional; conditions: Homo sapiens, NCI-H322M; read-out: Activity; summary of the method: as §1
MOLT-4 = experiment: Cytotoxicity against human MOLT4 cells assessed as cell growth at 10 uM; format: functional; conditions: Homo sapiens, MOLT-4; read-out: Activity; summary of the method: as §1
HT-29 = experiment: Cytotoxicity against human HT-29 cells assessed as cell growth at 10 uM after 48 hrs by sulforhodamine B assay; format: functional; conditions: HT-29, 48 h, read-out: Activity
UACC-62 = experiment: Cytotoxicity against human UACC62 cells assessed as cell growth at 10 uM; format: functional; conditions: Homo sapiens, UACC-62; read-out: Activity; summary of the method: as §1
MCF7 = experiment: Cytotoxicity against human MCF7 cells assessed as cell growth at 10 uM; format: functional; conditions: Homo sapiens, MCF7; read-out: Activity; summary of the method: as §1
HOP-92 = experiment: Cytotoxicity against human HOP92 cells assessed as cell growth at 10 uM; format: functional; conditions: Homo sapiens, HOP-92; read-out: Activity; summary of the method: as §2

Compound | growth at 10 µM (RXF 393) [%] | growth at 10 µM (SK-MEL-28) [%] | growth at 10 µM (SF-268) [%] | growth at 10 µM (BT-549 [1]) [%] | growth at 10 µM (OVCAR-4) [%] | growth at 10 µM (MDA-MB-231) [%] | growth at 10 µM (SN12C) [%] | growth at 10 µM (OVCAR-8) [%] | growth at 10 µM (HCT-15) [%] | growth at 10 µM [3] [%] | growth at 10 µM (KM12) [%] | growth at 10 µM (HCC 2998) [%] | growth at 10 µM [5] [%] | growth at 10 µM (SNB-19) [%] | growth at 10 µM (LOX IMVI) [%] | growth at 10 µM (MDA-MB-435) [%] | growth at 10 µM (Malme-3M) [%] | growth at 10 µM (CCRF-CEM) [%] | growth at 10 µM (A549 [6]) [%] | growth at 10 µM (NCI-H322M) [%] | also measured
CC(=O)c1ccccc1-c1ccc(-c2ccnc(NC(=O)Nc3cc(N4CCOCC4)cc(C(F)(F)F)c3)n2)cn1 | -19.6 | -74.8 | 63.9 | 51.7 | 27.5 | 30.1 | 52.3 | 43 | 84.2 | 60.8 | 90.4 | 106 | 79.7 | 71.7 | 44.7 | 82.8 | 24.8 | 80.7 | 68 | 90.1 | growth at 0.001 µM (HL-60(TB)): 92%; growth at 10 µM (SK-MEL-2): -9%; growth at 0.1 µM (BT-549 [2]): 74%; GI50 (OVCAR-3): 6.18 µM; IC50 (OVCAR-3): > 100 µM; TGI (OVCAR-3): > 100 µM; CC50 (OVCAR-3; read-out: LC50 (the source's name)): > 100 µM; growth at 10 µM (A549 [4]): 74%; growth at 0.1 µM (T47D): 8.3%; growth at 10 µM (MOLT-4): 87.1%; growth at 10 µM (HT-29): 91%; growth at 10 µM (UACC-62): 76%; growth at 10 µM (MCF7): 75%
Cc1ccc(Nc2nc(C)cc(-c3cccnc3)n2)c(C)c1 | 90.7 | 108 | 96.4 | 95.9 | 102 | 87.6 | 91.2 | 94.2 | 99.7 | 95.9 | 98.7 | 101 | 86.7 | 101 | 102 | 95.4 | 107 | 95.4 | 90.3 | 100 | growth at 10 µM (HOP-92): 86.9%; growth at 10 µM (MOLT-4): 91.4%; growth at 10 µM (UACC-62): 82.4%; growth at 10 µM (MCF7): 90%
